# pEC50, pIC50: −log10 of the molar value. Activity calls are given as the source filed them. No cut-off for these calls is given here.
# Experiments:
# A10 [1] = experiment: Antitumor activity against rat A10 cells assessed as total loss of cellular microtubule at 150 nM after 18 hrs by indirect immunofluorescence; assay type: functional, cell-based
# KB = experiment: Cytotoxicity against human KB cells; assay type: functional, cell-based
# Procedure, shortened: (§1)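 In vitro cytotoxicity was read out by the sulforhodamine B (SRB) assay, and IC50 values were derived from it.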
# LoVo = experiment: Cytotoxicity against human LoVo cells; assay type: functional, cell-based; procedure, shortened: as §1
# A10 [2] = experiment: Antitumor activity against rat A10 cells assessed as total loss of cellular microtubule at 0.75 nM after 18 hrs by indirect immunofluorescence; assay type: functional, cell-based
# Procedure, shortened: (§2)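 Rat A-10 cells were plated on glass coverslips and left to attach and grow for at least 24 h. Drug was then added for 18 h. Cells were fixed and cellular microtubules were visualised by indirect immunofluorescence.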
# MC-38 = experiment: Antitumor activity against drug-insensitive mouse C38 cell implanted in mouse at 3 mg/kg, iv total dosing schedule on day 3; assay type: functional
# Procedure, shortened: (§3)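 Mice bearing early-stage subcutaneously implanted solid tumours; treatment given intravenously. Activity expressed as T/C and as log kill, (T − C)/(3.32·Td). T and C are the median days for treated and control tumours to reach 750-1000 mg. Td is the tumour volume doubling time.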
# A10 [3] = experiment: Antitumor activity against rat A10 cells assessed as loss of cellular microtubule after 18 hrs by indirect immunofluorescence; assay type: functional, cell-based; settings: A10, 18 h; procedure, shortened: as §2
# Mus musculus [4] = experiment: Gastro intestinal toxicity in iv dosed mouse; assay type: organism-based; settings: in vivo
# Mus musculus [5] = experiment: Liver toxicity in iv dosed mouse; assay type: organism-based; settings: in vivo
# Mus musculus [6] = experiment: Toxicity in iv dosed mouse assessed as local tissue damage; assay type: organism-based; settings: in vivo
# Mus musculus [7] = experiment: Toxicity in iv dosed mouse on 1 day; assay type: organism-based; settings: in vivo, 24 h
# Procedure, shortened: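 Mice received a single intravenous injection on day 1 at 1.0 or 1.4 mg/kg, and lethality was recorded.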
# A10 [8] = experiment: Antitumor activity against rat A10 cells assessed as total loss of cellular microtubule at 2.5 nM after 18 hrs by indirect immunofluorescence; assay type: functional, cell-based
# [9] = Antitumor activity against adriamycin-resistant early stage mouse M16/C/ADR cell implanted in mouse at 3.15 mg/kg, iv total dosing schedule on day 1 and day 3, 5 to 9; assay type: functional; procedure, shortened: as §3
# [10] = Antitumor activity against drug-insensitive mouse 16/C cell implanted in mouse at 1.25 mg/kg, iv total dosing schedule on day 1 and day 4 to 6; assay type: functional; procedure, shortened: as §3
# [11] = Antitumor activity against adriamycin-resistant early stage mouse M17/ADR cell implanted in mouse at 2.8 mg/kg, iv total dosing schedule on day 1 and day 4,7,8; assay type: functional; procedure, shortened: as §3
compound,measurement,setting,value
CC[C@]1(O)C[C@@H]2CN(CCc3c([nH]c4ccccc34)[C@@](C(=O)OC)(c3cc4c(cc3OC)N(C)[C@H]3[C@@](O)(C(=O)OC)[C@H](OC(C)=O)[C@]5(CC)C=CCN6CC[C@]43[C@@H]65)C2)C1,Activity,A10 [1],Active
CC[C@H](C)[C@@H]([C@@H](CC(=O)N1CCC[C@H]1[C@H](OC)[C@@H](C)C(=O)N[C@@H](Cc1ccccc1)c1nccs1)OC)N(C)C(=O)[C@@H](NC(=O)[C@H](C(C)C)N(C)C)C(C)C (stereo in doubt) [DOLASTATIN-10],pIC50,KB; kb,10.39
same,pIC50,LoVo; lovo,10.18
CC[C@H](C)[C@@H]([C@@H](CC(=O)N1CCC[C@H]1[C@H](OC)[C@@H](C)C(=O)N[C@@H](Cc1ccccc1)c1nccs1)OC)N(C)C(=O)[C@@H](NC(=O)[C@H](C(C)C)N(C)C)C(C)C (stereo in doubt; 1),Activity,A10 [2],Active
CC[C@H](C)[C@@H]([C@@H](CC(=O)N1CCC[C@H]1[C@H](OC)[C@@H](C)C(=O)N[C@@H](Cc1ccccc1)c1nccs1)OC)N(C)C(=O)[C@@H](NC(=O)[C@H]([C@@H](C)CC)N(C)C)C(C)C [SYMPLOSTATIN 1],T/C,MC-38,0%
same,pIC50,"KB; Homo sapiens, KB",9.82
same,pEC50,A10 [3],9.22
same,Activity,Mus musculus [4],Toxic
same,pIC50,"LoVo; Homo sapiens, LoVo",9.47
same,Activity,Mus musculus [5],Toxic
same,Activity,Mus musculus [6],Toxic
same,LD20,Mus musculus [7],1 mg/kg
same,LD60,Mus musculus [7],1.4 mg/kg
same,Activity,A10 [8],Active
same,T/C,[9],36%
same,T/C,[10],0%
same,T/C,[11],32%
CC[C@H](C)[C@@H]([C@@H](CC(=O)N1CCC[C@H]1[C@H](OC)[C@@H](C)C(=O)N[C@@H](Cc1ccccc1)c1nccs1)OC)N(C)C(=O)[C@@H](NC(=O)[C@H](C(C)C)N(C)C)C(C)C (stereo in doubt; 1) [DOLASTATIN-10],pIC50,"KB; Homo sapiens, KB",10.28
same,pEC50,A10 [3],9.60
same,pIC50,"LoVo; Homo sapiens, LoVo",10.12

# From ChEMBL document CHEMBL1155721, “Isolation of dolastatin 10 from the marine cyanobacterium Symploca species VP642 and total stereochemistry and biological evaluation of its analogue symplostatin 1” (J Nat Prod, 2001)
